According to the M2OR odorant receptor database:
Substitutions are numbered along the chain they refer to.

Columns and labels:
Conditions in all cases: stereoisomer not certain
UniProt L7N1Y8 = biological target: UniProt L7N1Y8
In short: (§1)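 Each receptor–molecule pair is labelled responsive or non-responsive (inactive) according to whether the original authors judged the measured signal statistically different from baseline. The data were taken from the main text and supplementary material of published papers and checked for typos and inconsistencies. Assay methods differed by source, with transient luciferase assays in mammalian cell lines being common.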

UniProt L7N210 = biological target: T1, UniProt L7N210
T1 sequence (whole entry): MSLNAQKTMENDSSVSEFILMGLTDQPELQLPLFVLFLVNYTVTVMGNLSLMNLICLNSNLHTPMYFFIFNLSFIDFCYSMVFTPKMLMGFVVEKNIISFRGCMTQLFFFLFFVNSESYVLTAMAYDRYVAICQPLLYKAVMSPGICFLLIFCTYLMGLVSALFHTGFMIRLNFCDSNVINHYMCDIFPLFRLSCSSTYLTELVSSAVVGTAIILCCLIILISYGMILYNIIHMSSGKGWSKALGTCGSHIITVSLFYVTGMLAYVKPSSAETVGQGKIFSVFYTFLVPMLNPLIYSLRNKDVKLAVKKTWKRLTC
In short: as §1

UniProt Q3KPB0 = biological target: T2, UniProt Q3KPB0
T2 sequence (whole entry): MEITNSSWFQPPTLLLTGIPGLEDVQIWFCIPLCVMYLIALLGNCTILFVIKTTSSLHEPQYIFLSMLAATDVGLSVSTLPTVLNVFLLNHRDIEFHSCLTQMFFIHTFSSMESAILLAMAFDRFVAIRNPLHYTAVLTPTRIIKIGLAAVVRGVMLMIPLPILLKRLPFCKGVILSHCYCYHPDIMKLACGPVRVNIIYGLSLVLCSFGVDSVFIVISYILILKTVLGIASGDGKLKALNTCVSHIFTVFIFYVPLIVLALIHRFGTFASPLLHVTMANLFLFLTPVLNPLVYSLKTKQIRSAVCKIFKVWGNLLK
In short: as §1

UniProt Q3U0P3 = biological target: T3, UniProt Q3U0P3
T3 sequence (whole entry): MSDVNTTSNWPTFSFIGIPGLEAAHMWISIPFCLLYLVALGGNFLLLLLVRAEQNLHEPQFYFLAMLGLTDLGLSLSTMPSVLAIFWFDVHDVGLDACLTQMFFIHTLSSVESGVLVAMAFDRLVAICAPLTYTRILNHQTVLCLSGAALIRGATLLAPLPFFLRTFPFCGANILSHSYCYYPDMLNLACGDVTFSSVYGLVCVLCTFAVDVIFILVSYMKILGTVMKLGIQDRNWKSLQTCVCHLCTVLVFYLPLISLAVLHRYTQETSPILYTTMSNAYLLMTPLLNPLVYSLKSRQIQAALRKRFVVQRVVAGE
In short: as §1

UniProt Q7TQU8 = biological target: T4, UniProt Q7TQU8
T4 sequence (whole entry): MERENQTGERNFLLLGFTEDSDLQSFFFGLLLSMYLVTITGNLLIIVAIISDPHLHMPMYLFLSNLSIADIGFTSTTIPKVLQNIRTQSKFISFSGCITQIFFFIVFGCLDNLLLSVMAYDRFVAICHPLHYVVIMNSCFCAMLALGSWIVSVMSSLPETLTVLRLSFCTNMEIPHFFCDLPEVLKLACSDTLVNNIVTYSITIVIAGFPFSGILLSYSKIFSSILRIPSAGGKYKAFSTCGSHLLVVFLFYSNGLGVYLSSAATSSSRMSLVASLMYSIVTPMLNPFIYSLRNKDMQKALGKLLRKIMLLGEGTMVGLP
In short: as §1

UniProt Q7TQV4 = biological target: T5, UniProt Q7TQV4
T5 sequence (whole entry): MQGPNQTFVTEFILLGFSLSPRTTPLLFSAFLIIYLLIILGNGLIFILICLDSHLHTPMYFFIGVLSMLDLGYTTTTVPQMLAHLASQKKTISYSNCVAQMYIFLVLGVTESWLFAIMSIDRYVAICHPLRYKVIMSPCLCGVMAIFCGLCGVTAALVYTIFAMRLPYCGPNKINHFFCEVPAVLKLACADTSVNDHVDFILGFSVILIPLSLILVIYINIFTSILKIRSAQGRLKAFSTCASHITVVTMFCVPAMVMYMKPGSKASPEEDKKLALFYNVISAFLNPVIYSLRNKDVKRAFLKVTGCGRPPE
In short: as §1

UniProt Q7TR71 = biological target: T6, UniProt Q7TR71
T6 sequence (whole entry): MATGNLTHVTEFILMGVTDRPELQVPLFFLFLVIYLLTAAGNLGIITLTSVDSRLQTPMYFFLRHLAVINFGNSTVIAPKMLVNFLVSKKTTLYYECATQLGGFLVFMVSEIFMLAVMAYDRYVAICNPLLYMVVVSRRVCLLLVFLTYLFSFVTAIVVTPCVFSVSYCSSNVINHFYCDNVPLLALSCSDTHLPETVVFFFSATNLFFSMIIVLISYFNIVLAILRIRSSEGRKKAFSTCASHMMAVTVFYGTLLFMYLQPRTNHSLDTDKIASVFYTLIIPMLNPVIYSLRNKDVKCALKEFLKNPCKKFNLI
In short: as §1

UniProt Q7TR75 = biological target: UniProt Q7TR75
Sequence of UniProt Q7TR75 (Q7TR75 as listed by the source): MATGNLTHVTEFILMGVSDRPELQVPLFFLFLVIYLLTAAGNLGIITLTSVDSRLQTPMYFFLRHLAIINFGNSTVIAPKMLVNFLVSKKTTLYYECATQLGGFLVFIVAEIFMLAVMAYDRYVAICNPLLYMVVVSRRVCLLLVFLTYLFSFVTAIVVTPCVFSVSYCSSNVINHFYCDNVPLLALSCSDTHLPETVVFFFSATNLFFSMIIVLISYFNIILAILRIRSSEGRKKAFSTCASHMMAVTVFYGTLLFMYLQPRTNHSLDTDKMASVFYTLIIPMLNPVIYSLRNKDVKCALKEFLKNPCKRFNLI
In short: as §1

UniProt Q7TR79 = biological target: T7, UniProt Q7TR79
T7 sequence (whole entry): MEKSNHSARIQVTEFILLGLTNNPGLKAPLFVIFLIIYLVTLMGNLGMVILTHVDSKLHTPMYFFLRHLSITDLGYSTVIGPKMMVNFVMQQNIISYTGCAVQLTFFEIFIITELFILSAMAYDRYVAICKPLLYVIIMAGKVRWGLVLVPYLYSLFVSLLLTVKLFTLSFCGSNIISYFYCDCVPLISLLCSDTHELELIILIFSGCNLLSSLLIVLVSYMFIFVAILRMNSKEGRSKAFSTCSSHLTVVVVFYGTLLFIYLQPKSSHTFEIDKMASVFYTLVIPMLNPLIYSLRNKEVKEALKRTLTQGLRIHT
In short: as §1

UniProt Q7TRA1 = biological target: T8, UniProt Q7TRA1
T8 sequence (whole entry): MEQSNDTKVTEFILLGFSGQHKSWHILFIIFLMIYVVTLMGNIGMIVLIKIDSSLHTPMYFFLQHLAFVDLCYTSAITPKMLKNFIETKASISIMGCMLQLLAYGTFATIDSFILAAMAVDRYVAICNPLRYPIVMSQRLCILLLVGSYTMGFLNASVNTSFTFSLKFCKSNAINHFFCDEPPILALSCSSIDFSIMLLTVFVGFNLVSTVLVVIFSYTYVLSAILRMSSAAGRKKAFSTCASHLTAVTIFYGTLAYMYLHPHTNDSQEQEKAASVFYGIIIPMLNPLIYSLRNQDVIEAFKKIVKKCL
In short: as §1

UniProt Q7TRA2 = biological target: T9, UniProt Q7TRA2
T9 sequence (whole entry): T8 sequence (whole entry) with S18A, I86T, I94F, M95I, S112C, V208L, T219I, V221I, V305A
In short: as §1

UniProt Q7TRA3 = biological target: T10, UniProt Q7TRA3
T10 sequence (whole entry): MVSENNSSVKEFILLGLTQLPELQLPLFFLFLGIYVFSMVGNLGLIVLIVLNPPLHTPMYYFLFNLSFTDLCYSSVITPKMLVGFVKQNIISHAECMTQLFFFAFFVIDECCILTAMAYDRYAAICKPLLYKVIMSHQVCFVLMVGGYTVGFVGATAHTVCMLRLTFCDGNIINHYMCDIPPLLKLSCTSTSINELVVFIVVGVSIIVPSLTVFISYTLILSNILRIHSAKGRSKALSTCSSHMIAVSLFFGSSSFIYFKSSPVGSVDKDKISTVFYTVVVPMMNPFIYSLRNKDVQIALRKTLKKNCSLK
In short: as §1

UniProt Q7TRB8 = biological target: UniProt Q7TRB8
Sequence of UniProt Q7TRB8 (Q7TRB8 as listed by the source): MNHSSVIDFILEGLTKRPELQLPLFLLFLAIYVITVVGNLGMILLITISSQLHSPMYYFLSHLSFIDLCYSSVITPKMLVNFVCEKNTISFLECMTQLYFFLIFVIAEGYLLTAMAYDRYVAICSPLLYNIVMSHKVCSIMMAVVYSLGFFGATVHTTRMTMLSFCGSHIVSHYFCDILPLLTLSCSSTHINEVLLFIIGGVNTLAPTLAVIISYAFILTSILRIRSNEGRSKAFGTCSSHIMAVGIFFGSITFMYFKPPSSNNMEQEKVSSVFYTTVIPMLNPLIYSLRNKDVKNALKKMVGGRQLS
In short: as §1

UniProt Q7TRE4 = biological target: T11, UniProt Q7TRE4
T11 sequence (whole entry): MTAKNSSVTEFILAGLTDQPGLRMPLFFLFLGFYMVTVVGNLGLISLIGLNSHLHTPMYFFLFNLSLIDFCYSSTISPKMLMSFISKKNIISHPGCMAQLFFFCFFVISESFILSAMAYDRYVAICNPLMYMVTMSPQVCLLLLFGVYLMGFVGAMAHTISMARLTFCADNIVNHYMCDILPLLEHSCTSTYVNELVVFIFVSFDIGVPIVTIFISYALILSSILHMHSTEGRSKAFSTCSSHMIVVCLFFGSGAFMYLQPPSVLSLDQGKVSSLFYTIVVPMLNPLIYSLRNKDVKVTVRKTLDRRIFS
In short: as §1

UniProt L7N0P5 = biological target: T12, UniProt L7N0P5
T12 sequence (whole entry): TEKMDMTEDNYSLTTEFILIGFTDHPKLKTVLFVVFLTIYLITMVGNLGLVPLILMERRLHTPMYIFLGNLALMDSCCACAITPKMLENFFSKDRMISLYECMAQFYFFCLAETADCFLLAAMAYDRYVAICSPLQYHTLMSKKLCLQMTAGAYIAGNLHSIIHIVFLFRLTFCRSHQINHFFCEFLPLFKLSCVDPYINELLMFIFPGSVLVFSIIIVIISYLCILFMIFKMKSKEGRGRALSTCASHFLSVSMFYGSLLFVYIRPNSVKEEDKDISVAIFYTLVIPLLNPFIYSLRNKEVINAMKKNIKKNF
In short: as §1

UniProt L7MU75 = biological target: T13, UniProt L7MU75
T13 sequence (whole entry): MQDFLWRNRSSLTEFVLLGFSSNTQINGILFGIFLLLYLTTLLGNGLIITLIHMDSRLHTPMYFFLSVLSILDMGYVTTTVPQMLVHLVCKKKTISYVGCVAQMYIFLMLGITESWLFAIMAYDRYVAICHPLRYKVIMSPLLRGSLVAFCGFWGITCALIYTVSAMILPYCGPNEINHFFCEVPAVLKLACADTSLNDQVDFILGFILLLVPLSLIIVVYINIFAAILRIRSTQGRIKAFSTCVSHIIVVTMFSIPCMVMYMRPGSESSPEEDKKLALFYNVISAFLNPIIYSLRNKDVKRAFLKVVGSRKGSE
In short: as §1

UniProt Q7TRN9 = biological target: T14, UniProt Q7TRN9
T14 sequence (whole entry): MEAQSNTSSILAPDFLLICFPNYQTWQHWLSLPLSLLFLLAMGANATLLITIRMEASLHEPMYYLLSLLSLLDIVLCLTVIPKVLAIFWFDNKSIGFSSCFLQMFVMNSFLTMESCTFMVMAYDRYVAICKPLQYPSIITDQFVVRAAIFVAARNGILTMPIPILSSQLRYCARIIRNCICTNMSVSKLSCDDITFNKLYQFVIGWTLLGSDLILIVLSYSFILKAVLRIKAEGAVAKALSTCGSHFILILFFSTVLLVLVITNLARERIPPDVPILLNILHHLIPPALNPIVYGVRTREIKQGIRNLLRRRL
In short: as §1

UniProt Q7TRM0 = biological target: T15, UniProt Q7TRM0
T15 sequence (whole entry): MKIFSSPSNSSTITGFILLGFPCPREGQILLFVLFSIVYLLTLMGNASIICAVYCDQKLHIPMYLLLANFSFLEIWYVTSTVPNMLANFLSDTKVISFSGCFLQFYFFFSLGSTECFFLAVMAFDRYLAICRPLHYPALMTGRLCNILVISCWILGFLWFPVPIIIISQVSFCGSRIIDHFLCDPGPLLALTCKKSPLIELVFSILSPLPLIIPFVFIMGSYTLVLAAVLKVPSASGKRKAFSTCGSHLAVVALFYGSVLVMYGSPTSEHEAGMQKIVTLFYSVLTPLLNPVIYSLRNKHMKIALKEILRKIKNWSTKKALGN
In short: as §1

Measured: odorant receptor agonist call

Sequence of UniProt L7N1Y8 (L7N1Y8 as listed by the source): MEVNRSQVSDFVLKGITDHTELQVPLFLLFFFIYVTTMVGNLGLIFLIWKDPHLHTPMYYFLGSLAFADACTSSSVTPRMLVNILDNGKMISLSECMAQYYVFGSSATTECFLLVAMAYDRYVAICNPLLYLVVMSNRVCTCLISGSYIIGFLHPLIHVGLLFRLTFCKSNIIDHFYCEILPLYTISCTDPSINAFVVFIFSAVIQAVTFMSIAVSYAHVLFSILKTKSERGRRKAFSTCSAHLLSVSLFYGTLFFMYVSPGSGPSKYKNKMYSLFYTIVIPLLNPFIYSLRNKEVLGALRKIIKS

O=C1CCOc2ccccc21
active: UniProt L7N1Y8 | UniProt L7N210 | UniProt Q7TR71 | UniProt Q7TR75 | UniProt Q7TRA3
not listed: UniProt L7N0P5 | UniProt L7MU75 | UniProt Q7TRN9 | UniProt Q7TRM0
inactive: all other assays above

CC(=O)c1cnccn1
active: UniProt L7N0P5

CCCCCO
inactive: UniProt L7MU75 | UniProt L7N210 | UniProt Q7TQV4 | UniProt Q7TR71 | UniProt Q7TRA3 | UniProt Q7TRE4 | UniProt Q7TRN9

COc1nccnc1CC(C)C
active: UniProt L7N0P5

CCCCCCC(=O)[O-].[H+]
active: UniProt Q7TRN9
inactive: UniProt L7MU75 | UniProt L7N210 | UniProt Q7TQV4 | UniProt Q7TR71 | UniProt Q7TRA3 | UniProt Q7TRE4 | UniProt Q7TRM0

Cc1cnc(C)cn1
active: UniProt L7N0P5

CCCCCCCC(=O)[O-].[H+]
active: UniProt Q7TRN9
inactive: UniProt L7N210 | UniProt Q7TQV4 | UniProt Q7TR71 | UniProt Q7TRA3 | UniProt Q7TRE4 | UniProt Q7TRM0

CCc1cnc(C)c(C)n1
inactive: UniProt L7N0P5

O=C(O)CCCCCBr
inactive: UniProt L7MU75 | UniProt L7N210 | UniProt Q3KPB0 | UniProt Q3U0P3 | UniProt Q7TQU8 | UniProt Q7TR79 | UniProt Q7TRM0 | UniProt Q7TRN9

CCCCCC(=Cc1ccccc1)C(OC)OC
inactive: UniProt L7MU75 | UniProt L7N210 | UniProt Q3KPB0 | UniProt Q3U0P3 | UniProt Q7TQU8 | UniProt Q7TR79

CCc1nccnc1C(C)=O
active: UniProt L7N0P5

CCc1nccnc1OC
active: UniProt L7N0P5

CCc1nccnc1C
active: UniProt L7N0P5
